Screens (PubChem)
Rows were chosen to be rich in hits. Some 2.3% of all compounds tested hit in one or more screens of this group.
MCL1 BIM primary = disrupts human MCL1 binding to BIM-BH3 peptide. Q07820. GST-MCL1 / FITC-Bim-BH3 fluorescence polarization. inhibition, % at 10.9 µM. actives 0.68% (n = 320,000). AID 2057;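 active = inhibition above the mean inhibition of all tested compounds plus 3 SD, set per campaign, cut at about 40% in these data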;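 also: 0% = DMSO wells and 100% = unlabeled Bim-BH3 peptide control; higher means more loss of mP so more displacement of Bim peptide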
Target sequence (Q07820 whole entry, looked up): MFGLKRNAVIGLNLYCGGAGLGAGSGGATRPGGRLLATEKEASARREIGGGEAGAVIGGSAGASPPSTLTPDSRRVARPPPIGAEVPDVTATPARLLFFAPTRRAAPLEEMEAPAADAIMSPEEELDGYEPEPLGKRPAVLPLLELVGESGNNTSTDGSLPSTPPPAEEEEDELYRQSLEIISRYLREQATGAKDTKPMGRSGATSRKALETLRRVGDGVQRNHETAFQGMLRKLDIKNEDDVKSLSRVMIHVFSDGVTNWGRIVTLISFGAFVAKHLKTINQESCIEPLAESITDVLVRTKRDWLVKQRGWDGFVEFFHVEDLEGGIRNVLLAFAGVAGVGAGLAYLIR
Mcl1 Bid PPI = disrupts binding of human Mcl-1 to Bid peptide; actives 0.97% (n = 220,000); AID 1021; Q07820; TR-FRET Mcl-1/Bid-Dy647 peptide binding, 1536-well; inhibition, % at 21.7 µM;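 active = compounds that cut the binding signal by more than half at the single screening dose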;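 also: His-tagged Mcl-1 with europium anti-His antibody binding Bid BH3 peptide; 0% = Mcl-1 plus peptide wells and 100% = peptide-only wells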
Pemphigus Ab inh = human desmoglein-3 autoantibody binding inhibition | DSG3-coupled beads, scFv-anti-DSG3-GFP binding, flow cytometry; stronger effect = lower value | binding (percent of control), % at 10 µM | actives 0.48% (n = 310,000);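 active = binding more than 3 SD below its plate's average and above zero; inconclusive = below that plate limit but binding exactly zero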;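 also: hits lower antibody fragment binding to DSG3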
T cell HTS = T cell immune modulation candidate | 2C CD8+ T cell-vesicle binding, flow cytometry; stronger effect = lower value | response (vesicle binding), % at 7 µM | actives 0.068% (n = 330,000) | AID 2052;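 active = response, share of CD8 T cells binding vesicles, and their 90th percentile fluorescence all below set limits, cut at about 80% in these data, passing the limit was not always enough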;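 also: values below 100% mean blocked vesicle binding to the CD8+ T cells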
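Material: murine 2C transgenic CD8+ T lymphocytes / Also added: QL9-peptide-loaded Drosophila micro-vesicles bearing Ld, ICAM-1 and B7-1 / Schedule: binding step 1.5 h, 37 °C, antibody labelling 20 min, ice / Signal: flow cytometry, PE anti-B7-1 (FL2) versus Alexa647 anti-CD8 (FL8), PFA-fixed / Evaluation: percent CD8+ FL2 mean versus row control / Benchmarks: naked versus QL9-loaded vesicles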
Mcl-1 Bim block = disrupts Bim peptide binding to human Mcl-1. Q07820. Bead-based flow cytometry, Bim peptide-Mcl-1 binding. inhibition, % at 10 µM. actives 0.1% (n = 190,000). AID 1009; in the data active = inhibition above about 40%;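 also: 0% = no compound tracer wells and 100% = peptide blocker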
Mcl1 Noxa PPI = Mcl-1/Noxa interaction inhibition; Q07820; TR-FRET Mcl-1/Noxa peptide binding, 2 h; inhibition, % at 21.7 µM; actives 1.5% (n = 220,000);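 active = compounds that cut the protein-peptide binding signal by more than 50% relative to plate controls in a single-dose test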;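 also: His-tagged Mcl-1 with rhodamine Noxa BH3 peptide and terbium anti-His antibody; 0% = Mcl-1 plus Noxa peptide wells and 100% = peptide-only wells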
Active calls of the source: *; i = inactive; u = inconclusive; x = not tested or not shown.

SMILES	MCL1 BIM primary	Mcl1 Bid PPI	Pemphigus Ab inh	T cell HTS	Mcl-1 Bim block	Mcl1 Noxa PPI
CC1(C)CC(=O)C(N=Nc2cccc(S(=O)(=O)N3CCOCC3)c2)=C(O)C1	-12.5	-21.4	100.9	86.8	x	-11.2
CCC(C(=O)NC(C)(C)C)N(Cc1ccc(OC)cc1)C(=O)c1snc(C(N)=O)c1N (centres undefined)	x	x	102.2	x	x	x
CCOC(=O)c1cc(C)[nH]c(=S)c1C#N	8.3	-46.6	84.4	282.9	-4.0	71.7*
O=C(CCc1ccccc1)Nc1ccc(N2CCOCC2)cc1	5.5	-13.3	103.3	282.1	-4.0	52.6*
CCS(=O)(=O)N1CCN(c2ccc(C(=O)N3CCOCC3)cc2[N+](=O)[O-])CC1	-3.0	17.2	98.2	231.2	x	16.0
CCc1ccccc1N(CC(=O)OC)S(C)(=O)=O	5.4	-7.1	91.3	129.8	0.0	-2.5
CC(C)Cc1c2c([nH]c(=S)c1C#N)CCCC2	1.8	-23.4	99.6	283.8	-10.0	50.9*
Cc1ccccc1OCc1nc2ccccc2c(=O)n1/N=C/c1cn[nH]c1-c1ccc(Br)cc1	-3.9	-1.1	96.2	138.6	4.0	13.0
CN1CCc2c(sc(/N=C/c3ccco3)c2C(N)=O)C1	45.6*	-20.2	x	137.5	-2.0	-0.4
COCCn1c(=S)[nH]c2cc(C(=O)NC3CCCCC3C)ccc2c1=O (centres undefined)	x	x	101.9	x	x	x
COc1ccc(/C=N/n2c(N)nc(-c3ccccc3)c2-c2ccccc2)cc1	0.3	56.5*	x	184.9	-3.0	48.3
CC1(C)N([O-])c2cc([N+](=O)[O-])ccc2[N+]1=O	45.4*	-64.8	100.5	i	x	84.6*
O=c1oc(-c2cccs2)nc2c1cnn2-c1ccccc1	-3.5	-22.9	86.0*	306.2	0.0	4.5
O=C(NN1C(=O)/C(=C/c2cc([N+](=O)[O-])ccc2O)SC1=S)c1ccccc1O	55.2*	x	x	290.6	x	x
CC(C)(C)c1cc[n+](-c2[nH]c(=O)sc2/C=N/N=C(\[O-])c2cccnc2)cc1	-1.3	x	x	317.7	x	x
CCOC(=O)c1c2ccc(OCC(=O)N/N=C/c3ccc(C)cc3)cc2n2ccccc12	4.5	72.6*	93.7	494.3	0.0	41.1
OCC[C@@H]1C[C@H](O)[C@@H](O)[C@@]2(OCc3cc(C(F)(F)F)ccc32)O1	x	x	98.7	x	x	x
O=C(CCC(=O)N1CCOc2ccccc21)NCCCN1CCN(Cc2ccccc2)CC1	1.0	x	103.2	370.4	x	x
O=C(Nc1ccc(S(=O)(=O)Nc2nccs2)cc1)c1ccc(=O)[nH]c1	19.2	-55.7	98.9	167.9	3.0	62.2*
CC[C@]12c3[nH]c4ccc(Cl)cc4c3CCN1C(=O)[C@@H](CC(=O)NCCc1ccccn1)C[C@@H]2C(=O)N1CCN(C(=O)c2ccco2)CC1	x	x	95.2	x	x	x
COC(=O)c1cc(/C=C/c2ccccc2)[nH]n1	6.0	x	101.8	203.1	x	x
Nc1nc(N)c2cc(CNc3ccc(Cl)c(Cl)c3)ccc2n1	x	x	114.2	x	x	x
COc1ccc(C=NCCC2(O)CC(C)N(C)CC2C)cc1 (centres undefined)	41.1*	-9.6	133.0	480.2	-5.0	-1.1
COc1cccc(Nc2ccccc2C(=O)O)c1	8.4	-54.2	106.7	308.5	-3.0	26.4
CN(C)Cc1cc(O)c(CN(C)C)cc1O	47.8*	-153.3	92.0*	505.3	x	60.0*
SMILES	MCL1 BIM primary	Mcl1 Bid PPI	Pemphigus Ab inh	T cell HTS	Mcl-1 Bim block	Mcl1 Noxa PPI
COC(=O)c1ccc(/C=C(\C#N)c2nc3ccccc3s2)cc1	-66.8	59.0*	100.2	263.5	0.0	59.2*
COc1ccccc1CNC(=O)COC(=O)c1ccc(S(=O)(=O)N2CCCCC2)cc1	x	x	81.0*	168.8	x	x
Cc1ccc(/C=N/NC(=O)CNC(=O)COc2ccccc2)cc1	-0.5	-21.7	88.9	293.9	0.0	3.3
COCCn1c(SCC(=O)Nc2cccc(NC(C)=O)c2)nc2c([nH]c3ccccc32)c1=O	1.2	x	99.3	134.3	x	x
CC(C)(C)NCC(O)COc1ccccc1C(=O)CCc1ccccc1 (centres undefined)	-3.9	14.9	104.2	203.9	7.0	-17.5
COc1ccc(-n2nc3cc(C)c(N)c(Br)c3n2)cc1	8.1	-28.1	u	184.7	2.0	88.9*
O=c1c(-c2cnn(-c3ccccc3)c2)coc2cc(O)ccc12	2.9	4.5	99.0	171.9	-6.0	57.4*
Cc1ccc(-n2c(C)cc(-c3csc(N)n3)c2C)cc1	9.3	-27.4	100.9	796.6	-6.0	29.0
